Test: Toxicity liver stage against HepG2, at 10uM
Format: cell-based
Design: test concentration 10 uM, cell line HepG2-A16-CD81EGFP
Details: human, HepG2-A16-CD81EGFP cells; read-out: INHIBITION
Procedure, shortened: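 Uninfected HepG2-A16-CD81EGFP cells, 3 × 10^3 per well, 1536-well, plated on prespotted compound at 10 μM final, parasite-free screening media added to match infected plates; puromycin 10 μM positive, DMSO 0.5% negative; run in parallel with 48 h PbLuc assay at 37 °C, 5% CO2; viability by CellTiter-Glo luminescence, normalized to controls.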

Compound | cytotoxicity at 10 µM [%]
O=C(NC[C@H]1Cn2c(-c3ccccc3)cnc2CO1)C1CCOCC1 | -0.869
F[C@@H]1CN(C2CCC2)C[C@@H]1OCc1nc2ncccc2[nH]1 | -6.66
CCCC1CN(CCOc2ccccc2)C(=O)c2cccnc2O1 (stereo not given) | -6.77
COc1ccc(C(=O)N2CC[C@@]3(O)CCCC[C@H]3C2)cc1OC | -43.4
CC(C)c1sc(Cl)nc1C(=O)N1CCN(c2ccccn2)CC1 | -43.8
CCc1ccc(CN2CCC3(CCCN(C(=O)N(C)C)C3)C2)o1 (stereo not given) | 7.07
Cc1noc([C@]23COC[C@H]2CN(S(=O)(=O)N(C)C)C3)n1 | 10.9
O=S(=O)(C1CC1)N1CC[C@]2(C[C@H](OCC3CCOCC3)CO2)C1 | 8.64
CNc1oc(-c2ccc(OC)c(S(=O)(=O)N3CCCCC3)c2)nc1C#N | 10.4
Nc1nnc(CCCn2nnc(-c3ccccc3F)n2)s1 | -1.67
CCn1nccc1CN(C)C(=O)Cn1nc(C)c(C)c1C | 0.66
Cn1nc(C2CNCCO2)cc1CCOc1ccc(C(F)(F)F)cc1 (stereo not given) | -7.54
CC1Cc2ccccc2N1C(=O)Cn1nc(-c2cccs2)ccc1=O (stereo not given) | -9.08
CNC(=O)CN1CCC2(CC1)C[C@@H](O)[C@H](c1ccccc1)NC2=O | -32.2
CCCc1ncc(CNC2(c3ccc(Cl)cc3)CC2)cn1 | -31.6
Cc1nc(Nc2ncccn2)cc(C2CCN(CC(C)C)C2)n1 (stereo not given) | -16.1
Cc1cccnc1C(=O)N1CCC(Cc2cnc3[nH]ccc3c2)CC1 | 1.85
Cc1cc(C(=O)Nc2ccc3c(c2)N(C)CCN(C)C3)on1 | 7.34
COc1c(CNCCc2c[nH]c3cc(F)ccc23)c(C(C)C)nn1C | 4.64
CC1CC(NS(=O)(=O)c2ccc(C(F)(F)F)nc2)C1 (stereo not given) | 23.1
CN(C)C(CNC(=O)OCC(F)(F)F)c1ccsc1 (stereo not given) | -44.4
CCN(Cc1cccs1)S(=O)(=O)N(C)C(C)C | -49

Compound | cytotoxicity at 10 µM [%]
COc1ccc(Oc2ncccc2NC(=O)N2CCOC(C)C2)cc1 (stereo not given) | 2.65
Cc1noc(C)c1C(=O)NCc1cc[nH]n1 | 9.31
Cc1ccc(NC(=O)c2nc(N3CCCCC3)ncc2Cl)cc1I | -0.906
CCC(=O)NCC(=O)Nc1c(C)cnn1Cc1cc(F)ccc1F | -2.59
CCN1CCN(c2ccc(F)cc2C(C)NCc2ccccn2)CC1 (stereo not given) | 7.96
Cn1ccnc1CC1CCCN(C(=O)NCCOc2cccnc2)C1 (stereo not given) | -5.19
CN1CCCN(S(C)(=O)=O)c2cc(F)ccc21 | -2.24
Oc1ccc(N2CCN(Cc3ccc(F)cc3Br)CC2)cc1 | -13.2
Cc1noc(NS(=O)(=O)c2ccc(Cl)s2)c1C | 5.3
COCc1cccc(NC(C(N)=O)c2ccc(Br)cc2)c1 (stereo not given) | 2.94
O=C1CCc2cc(S(=O)(=O)NC(=O)c3ccc4c(c3)CCO4)ccc2N1 | -17.7
CN(C)S(=O)(=O)c1ccc(CNC(=O)C2CC2)cc1 | 7.04
COCCN(CCOC)C(=O)c1ccc(Cn2nc(C)cc2C)cc1 | -5.15
Cc1noc(C)c1CS(=O)(=O)CC(=O)N(C)Cc1cccc(F)c1 | -8.1
Cc1cc(C(=O)NS(=O)(=O)Cc2ccon2)c(C)o1 | 4.42
O=C(c1ccc2c(c1)[nH]c(=O)n2C1CCCC1)N1CC(O)C1 | -53.5
CN(Cc1ccccc1F)C(=O)c1ccoc1 | 11.3
CC(C)CC(C#N)NC(=O)c1ccc(Oc2cccnc2)cc1 (stereo not given) | -11.4
CN1CCCC(NC(=O)c2ccc(C(=O)c3cc[nH]c3)cc2)C1 (stereo not given) | 11.9
COc1ccc(CNC(C)c2cccc(Cl)c2)c(OC)c1OC (stereo not given) | 14
COCC1c2nnn(C)c2CCN1C(=O)c1ccc(OC)c(F)c1 (stereo not given) | -105
CCOCC1CN(CC2CCC2)Cc2nnn(CC3CC3)c21 (stereo not given) | 12.7

Compound | cytotoxicity at 10 µM [%]
Cn1cccc1C(=O)N1C[C@H](OCC2CCOCC2)[C@H]2COC[C@H]21 | -109
Cc1ncoc1C(=O)N1C[C@H]2CCC[C@@]2(COCC2CCOCC2)C1 | 0.23
CN(C)C(C(=O)N1CCN(CCn2cccc2)CC1)c1cccc(F)c1 (stereo not given) | -22.8
Cc1ccc(CN(C)Cc2nc3ccc(F)cc3[nH]2)cn1 | -5.16
O=C(NCCCOc1cccnc1)c1cn(CCc2ccccc2)nn1 | -0.977
CCCc1nnc(N2CCN(c3ccccc3F)CC2)o1 | 5.85
OCCN1CCN(Cc2cnc3c(-c4ccccc4)cnn3c2)CC1 | -2.72
CCc1ccc(CN(C)C(=O)C(c2ccccc2F)N(C)C)nc1 (stereo not given) | 4.03
COc1cccc2c1OCC(C(=O)N1Cc3ccccc3C1)C2 (stereo not given) | 3.16
O=C(NCc1csc2ccc(Cl)cc12)c1cc2n(n1)CCNC2 | -0.699
CCc1ccccc1CN1CC[C@@]2(O)CCN(S(=O)(=O)N(C)C)C[C@H]2C1 | -2.19
O=S(=O)(NCc1ccccc1)Nc1ccc(-n2ccnc2)cc1 | 7.03
O=C1CC(NCc2ccncc2)CN1CCc1cccc(Cl)c1 (stereo not given) | -127
NCC1CCCCN1Cc1cc(O)c2cccc(F)c2n1 (stereo not given) | -18.2
CN(C)Cc1cc(-c2nccn2CCn2cccn2)ccc1O | -50.5
Cc1nnc(NC(=O)N2CCCCC2CCO)s1 (stereo not given) | -43.2
CN(C)C(=O)N1CCCC(C(=O)N(C)Cc2cnc(N)nc2)C1 (stereo not given) | -2.81
CCOC(=O)c1coc(N2CCN(Cc3ccc(C)cc3)C(=O)C2)n1 | -0.0261
CN(Cc1cccnc1)CC1(O)CCCN(CC(C)(C)C)C1=O (stereo not given) | 3.09
Cc1ccoc1C(=O)N1CCNCC1C(=O)NCc1ccncc1 (stereo not given) | 6.03
CCCn1ncc(C2CC(=O)NCc3nc4sc(C)cn4c32)c1C (stereo not given) | -10.8
Cc1cc(C)n(CC(=O)N2CCCCC2CCN2CCCC2=O)c(=O)n1 (stereo not given) | 5.09

Compound | cytotoxicity at 10 µM [%]
CC(C)(C)C(=O)N1CCC(n2cc(C3(O)CCCC3)nn2)CC1 | 3.15
Cc1c(C(C)NC(=O)Nc2ccc(F)cc2F)cnn1C (stereo not given) | -46.2
Cc1ccnn1CCC(=O)N1CCOC(CCc2ccccc2)C1 (stereo not given) | -51.1
O=C1NCC2(CCCN(Cc3ccccc3OCCO)C2)O1 (stereo not given) | -39.2
COCc1nnc(C(=O)N2CCCC(O)C2)o1 (stereo not given) | 1.31
CCc1cc(CN(C)C(=O)CN2CC3(CCNCC3)OC2=O)on1 | 0.394
CC(C(=O)O)N1CCc2onc(-c3ccc(F)c(F)c3)c2C1 (stereo not given) | 14.9
O=C(CCc1nc(Cl)n[nH]1)NC1CCCN(CC2CCCCC2)C1 (stereo not given) | -11.4
N[C@H]1CN(S(=O)(=O)N2CCCC2)C[C@@H]1c1ccccc1 | 6.86
O=C1NC[C@@]2(C(=O)O)CN(Cc3cccc(C(F)(F)F)c3)C[C@@H]12 | -8.58
CCN(C)Cc1cnc(S(=O)(=O)CC)n1CCOC | 4.38
Cc1cc(C)n(CC2CN(CC(=O)Nc3ccncc3)CCO2)n1 (stereo not given) | -3.18
Cc1cnn(C2CCCN(C(=O)c3ccc(C(N)=O)cn3)C2)c1 (stereo not given) | -7.35
Cc1cc(CN2CCN(C(=O)NCc3c(C)noc3C)CC2)on1 | 0.386
CC(C)(C)NC(=O)NC(=O)CN1C=Nc2ccccc2S1(=O)=O | -8.68
CN(Cc1cccc(C#N)c1)Cc1nc2c(cnn2C)c(=O)[nH]1 | -8.7
CC(C)(C)c1nc(CN2CCOC(Cn3cncn3)C2)cs1 (stereo not given) | -7.2
CN(C)C(=O)CCS(=O)(=O)Cc1cc(Cl)c2c(c1)OCO2 | -5.09
CCc1c(C(=O)N2CCCN(C(C)=O)CC2)cnn1C(C)(C)C | -3.93
Cn1ccnc1CN1CCN(CCOc2ccccc2C#N)CC1 | -14.9
COc1cccc(CN2CCN(C(=O)CN3CCOCC3)CC2)n1 | -5.7
CCC(C)(C)NC(=O)C1CC(=O)N(CC2CC2)C1 (stereo not given) | -4.72

Compound | cytotoxicity at 10 µM [%]
COc1cccc(C(=O)NS(=O)(=O)c2cccc(C#N)c2)c1OC | -8.06
Cc1cc(C)n(CC2CCCN2C(=O)c2ccc(C(N)=O)cn2)n1 (stereo not given) | -3.87
Cc1cnc(CN(C)C2CCN(CCn3cc(C#N)cn3)C2)o1 (stereo not given) | -5.45
Cc1nn(C)c(C)c1C1CCCN1CC(=O)Nc1ccncc1 (stereo not given) | -5.53
Cc1ccn(-c2cccc(C(=O)N3CCCC(n4ccnc4C)C3)c2)n1 (stereo not given) | -14.2
CCC(O)CN1CCN(C(=O)Cc2cc(Cl)ccc2OC)CC1 (stereo not given) | -10.4
Cc1nc(C)n(CC2CCCN2Cc2ccn(-c3ccccc3)n2)n1 (stereo not given) | -5.01
O=C(CCN1CCOC(Cn2cccn2)C1)NC1CCCC1 (stereo not given) | 4.98
Cc1nc(C(=O)N2CCC(Nc3cccnn3)CC2)cs1 | 6.74
O=C(Nc1nc2c(s1)CNCC2)NC1CCCC1 | -2.37
COc1ccc(CN2CCn3c(CO)nnc3C2)cc1CN1CCCC1 | -24.5
CNCC1CCC(c2cc(CN(C)S(=O)(=O)N(C)C)n(C)n2)CC1 (stereo not given) | -1.33
O=C(NC1CC1)[C@H]1C[C@@H]2CCN(CCc3ccccc3)C[C@H]2O1 | 6.46
c1cc(CNCc2ccnc(N3CCCC3)c2)c2c(c1)OCCO2 | 3.64
Cc1cccc(N2CCOCC3(C2)CN(c2cnn(C)c2)C(=O)CO3)n1 (stereo not given) | -0.136
c1cncc(COCC2CC[C@H]3[C@H]2OCCN3Cc2ccoc2)c1 (stereo not given in full) | 1.2
COc1ccc(CN2CCOC3(CCCN(c4cnccn4)C3)C2)cc1 (stereo not given) | 10.5
CC(C)N1[C@H](CN(C)C)C[C@@H]2CN(c3ncc(F)cn3)CC[C@@H]21 | 11.7
O=C1NC(c2ccccc2)=N[C@@]12CC[C@@H]1CN(CC3CC3)C[C@@H]12 | 9.79
CC(C)N(C)Cc1cncc2c1CCN(CC1CC1)C2 | -102
O=C1OCCN1CC(=O)N1C[C@@H]2CC[C@H]1CN(C(=O)c1ccccn1)C2 | 13.5
O=C(Cc1cccs1)N1C[C@H]2CC[C@@H](C1)N(Cc1ccccn1)C2=O | 1.07

From ChEMBL document CHEMBL4513216, “Probing the Open Global Health Chemical Diversity Library for Multistage-Active Starting Points for Next-Generation Antimalarials” (ACS Infect Dis, 2020)
